# Experiments:
# [1] = tested on: Trypanosoma brucei rhodesiense; assay: Antiprotozoan activity against Trypanosoma brucei rhodesiense STIB900; type: functional, organism-based
# [2] = tested on: Trypanosoma brucei rhodesiense; assay: Antitrypanosomal activity against Trypanosoma brucei rhodesiense STIB900 infected mouse model assessed as survival at 5 mg/kg, ip after 4 days; type: functional; details: route intraperitoneal
# How it was run: (§1)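 Acute African trypanosomiasis model in mice infected with T. b. rhodesiense STIB900. Diamidines were given intraperitoneally and prodrugs orally, dosed over 4 days. Read-outs were cures (mice surviving parasite-free for 60 days, out of 4) and average days of survival, compared against untreated infected controls.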
# [3] = tested on: Plasmodium falciparum; assay: Antiprotozoal activity against Plasmodium falciparum K1; type: functional, organism-based
# [4] = tested on: Trypanosoma brucei rhodesiense; assay: Antitrypanosomal activity against Trypanosoma brucei rhodesiense STIB900 infected mouse model assessed as survival at 25 mg/kg, po after 4 days; type: functional; how it was run: as §1
# [5] = tested on: L6; assay: Cytotoxicity against rat L6 cells; type: cell-based
# [6] = Binding affinity to DNA
# [7] = tested on: Trypanosoma brucei rhodesiense; assay: Antitrypanosomal activity against Trypanosoma brucei rhodesiense STIB900 infected mouse model assessed as survival at 20 mg/kg, ip after 4 days; type: functional; details: route intraperitoneal; how it was run: as §1
# [8] = tested on: Trypanosoma brucei rhodesiense; assay: Antitrypanosomal activity against Trypanosoma brucei rhodesiense STIB900 infected mouse model assessed as survival at 5 mg/kg, po after 4 days; type: functional; how it was run: as §1
SMILES,IC50 [1] [nM],Survival [2] [days],IC50 [3] [nM],Survival [4] [days],IC50 [5] [nM],Kd [6] [nM],Survival [7] [days],Survival [8] [days]
N=C(N)c1ccc(-c2ccc(-c3ccc(C(=N)N)cn3)o2)cc1,6.5,>54.5,6.5,,,,,
CO/N=C(\N)c1ccc(-c2cn3cc(-c4ccc(/C(N)=N\OC)cc4)nc3c(C)c2C)cc1,7210,,3250,15.5,,,,
CO/N=C(\N)c1ccc(-c2ccc3nc(-c4ccc(/C(N)=N\OC)cc4)cn3c2)cc1,825,,181,10.75,6900,,,
Cc1c(-c2ccc(C(=N)N)cc2)cn2cc(-c3ccc(C(=N)N)cc3)nc2c1C,15,>39.5,63,,4700,,,
N=C(N)c1ccc(-c2cn3c(n2)CCC(c2ccc(C(=N)N)cc2)C3)cc1 (stereo not given),14,31.25,85,,8900,250,>60,
CO/N=C(\N)c1ccc(-c2cn3cc(-c4ccc(/C(N)=N\OC)cc4)nc3cc2C)cc1,1740,,880,14.5,17000,,,
CO/N=C(\N)c1ccc(-c2cc(C)c3nc(-c4ccc(/C(N)=N\OC)cc4)cn3c2)cc1,2370,,614,>20.25,9500,,,
Cc1cc(-c2ccc(C(=N)N)cc2)cn2cc(-c3ccc(C(=N)N)cc3)nc12,38,14.75,23,,7400,,,
CO/N=C(\N)c1ccc(-c2ccc(-c3ccc(/C(N)=N/OC)cn3)o2)cc1,,,,>60,,,,>60
N=C(N)c1ccc(-c2ccc3nc(-c4ccc(C(=N)N)cc4)cn3c2)cc1,7.5,,92,,2500,20,22,
Cc1cc2nc(-c3ccc(C(=N)N)cc3)cn2cc1-c1ccc(C(=N)N)cc1,13,>37.25,27,,6800,,,
N=C(N)c1ccc(-c2ccc(-c3ccc(C(=N)N)cc3)o2)cc1 [FURAMIDINE],,35.5,,,,,,
CONC(=N)c1ccc(-c2ccc(-c3ccc(C(=N)NOC)cc3)o2)cc1 [PAFURAMIDINE],,,,>60,,,,

# — ChEMBL document CHEMBL1143929, “Synthesis and antiprotozoal activity of novel bis-benzamidino imidazo[1,2-a]pyridines and 5,6,7,8-tetrahydro-imidazo[1,2-a]pyridines” (Bioorg Med Chem, 2008)
